Test results taken from publication PMC10633821 (RSC Advances, 2023).
Values belong to the compound of their own block, whether it stands above or below them.

What was measured:
Type in all cases: cell-based
[1] = system: MCF-7 cells; test: MTT assay, anti-proliferative activity on MCF-7 cells; details: Homo sapiens, MCF7, 48 h, read-out: IC50, growth/viability of MCF-7 cells
[2] = MTT assay, cytotoxicity on normal breast cells MCF-10A; details: human, MCF-10A cells (normal breast cells)
[3] = system: MCF-7 cells; test: Cell cycle analysis by flow cytometry; details: MCF-7, 3b at IC50 (1.85 μM), 48 h
In short: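 MCF-7 cells were seeded, held 12 h at 37 °C, then treated for 48 h. Cells were collected and fixed in 75% ethanol at 20 °C for 18 h. They were rinsed in PBS, centrifuged, and exposed to RNase plus propidium iodide. DNA content was read by FACS Calibur flow cytometry to give cell-cycle phase distribution.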

[4] = system: MCF-7 cells; test: Annexin V-FITC/PI assay of apoptosis and necrosis; details: MCF-7, 3b at IC50 (1.85 μM), 48 h
In short: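 MCF-7 cells were treated for 48 h, then harvested and washed twice in PBS by centrifugation (180 g, 10 min, 4 °C). Cells were resuspended in binding buffer with Annexin V-FITC for 10 min at ambient temperature, then diluted with more binding buffer. PI was added immediately before FACS Calibur flow cytometry to separate apoptotic from necrotic cells.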

[5] = biological target: human DNA topoisomerase II-β (TOPII-β) (Homo sapiens, UniProt Q02880); test: Topoisomerase II activity in MCF-7 cells; details: ELISA kit
human DNA topoisomerase II-β (TOPII-β), sequence (Q02880 whole entry): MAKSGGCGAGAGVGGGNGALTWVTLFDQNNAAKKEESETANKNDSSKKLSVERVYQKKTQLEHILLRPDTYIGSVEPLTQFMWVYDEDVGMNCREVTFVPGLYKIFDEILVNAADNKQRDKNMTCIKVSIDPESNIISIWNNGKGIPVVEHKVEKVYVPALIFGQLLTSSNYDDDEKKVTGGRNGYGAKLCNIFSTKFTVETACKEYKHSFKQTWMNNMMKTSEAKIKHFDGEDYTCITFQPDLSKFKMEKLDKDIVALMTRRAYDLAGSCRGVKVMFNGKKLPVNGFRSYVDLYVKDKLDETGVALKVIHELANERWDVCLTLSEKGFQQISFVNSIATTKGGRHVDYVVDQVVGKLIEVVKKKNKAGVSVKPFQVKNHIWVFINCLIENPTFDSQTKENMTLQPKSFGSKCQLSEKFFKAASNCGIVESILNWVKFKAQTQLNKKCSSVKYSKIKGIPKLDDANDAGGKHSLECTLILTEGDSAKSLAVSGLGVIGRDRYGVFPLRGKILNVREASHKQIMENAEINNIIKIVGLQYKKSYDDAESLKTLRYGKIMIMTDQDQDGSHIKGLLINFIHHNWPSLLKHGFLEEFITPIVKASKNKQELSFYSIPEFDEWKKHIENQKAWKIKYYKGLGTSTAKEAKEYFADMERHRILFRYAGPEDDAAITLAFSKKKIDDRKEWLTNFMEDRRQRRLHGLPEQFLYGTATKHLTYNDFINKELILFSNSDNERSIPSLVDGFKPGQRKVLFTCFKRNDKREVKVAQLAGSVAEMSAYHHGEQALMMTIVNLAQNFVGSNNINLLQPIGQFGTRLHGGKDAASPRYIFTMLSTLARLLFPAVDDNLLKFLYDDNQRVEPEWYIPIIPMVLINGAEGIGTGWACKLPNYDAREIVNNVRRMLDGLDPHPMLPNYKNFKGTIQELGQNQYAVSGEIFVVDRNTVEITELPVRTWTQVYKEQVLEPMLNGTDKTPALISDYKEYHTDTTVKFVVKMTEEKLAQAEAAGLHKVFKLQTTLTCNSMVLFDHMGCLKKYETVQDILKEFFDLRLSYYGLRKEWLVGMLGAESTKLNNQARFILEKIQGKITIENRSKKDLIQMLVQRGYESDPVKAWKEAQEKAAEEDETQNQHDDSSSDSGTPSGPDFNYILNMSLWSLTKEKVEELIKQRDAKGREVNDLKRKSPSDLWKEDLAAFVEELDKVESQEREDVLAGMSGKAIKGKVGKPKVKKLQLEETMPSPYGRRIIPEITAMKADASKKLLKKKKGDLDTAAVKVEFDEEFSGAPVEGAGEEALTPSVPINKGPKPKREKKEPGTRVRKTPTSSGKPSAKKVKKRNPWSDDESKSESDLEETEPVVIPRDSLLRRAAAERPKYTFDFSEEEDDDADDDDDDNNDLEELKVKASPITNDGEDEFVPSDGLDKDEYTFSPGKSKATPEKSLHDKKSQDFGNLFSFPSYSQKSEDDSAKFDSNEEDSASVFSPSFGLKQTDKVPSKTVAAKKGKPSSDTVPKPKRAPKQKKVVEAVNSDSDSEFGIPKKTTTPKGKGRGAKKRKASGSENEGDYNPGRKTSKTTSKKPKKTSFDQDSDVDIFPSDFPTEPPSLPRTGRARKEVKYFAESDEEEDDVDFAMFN
In short: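 Sandwich ELISA for human TOPII-β, run per the kit protocol. Standards and samples were incubated 2 h at 37 °C, then biotin-antibody 1 h at 37 °C, three washes, HRP-avidin 1 h at 37 °C and five washes. TMB substrate was added for 15–30 min at 37 °C in the dark, then stop solution. OD450 was read within 5 min, in triplicate.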

IC50 [1]: 55 µM
SMILES: COc1ccc(Br)c2cc(-c3cnc4ccccc4n3)c(=O)oc12 [compound 5, 2-(5-bromo-8-methoxy-coumarin-3-yl)-quinoxaline]

IC50 [1]: 4.08 µM
SMILES: COc1cccc2cc(-c3cnc4ccccc4n3)c(=O)oc12 [compound 4b, 2-(8-Methoxycoumarin-3-yl)-quinoxaline]

SMILES: COc1cccc2cc(C3=Nc4ccccc4NC3)c(=O)oc12 [compound 3b, 2-(8-Methoxy-coumarin-3yl)-3,4-dihydroquinoxaline]
IC50 [1]: 1.85 ± 0.11 µM | IC50 at 48 h [2]: 33.7 ± 2.04 µM | percentage of cells in the pre-G1 phase ([3]; untreated control 2.02%): 42.39% | percentage of cells in the G2/M phase (%DIP G2/M) ([3]; untreated control 11.65%): 6.52% | proportion of cells in the S phase (%DIP S) ([3]; untreated control 32.89%): 47.12% | percentage of cells in the G0/G1 phase (%DIP G1) ([3]; untreated control 55.46%): 46.36% | increase in early apoptosis vs untreated control [4]: 51.7 fold | increase in programmed cell death vs untreated cells [4]: 21 fold | proportion of cells in late-stage apoptosis ([4]; control 0.29%): 12.42% | proportion of cells in early apoptosis ([4]; control 0.51%): 26.39% | proportion of cells suffering necrosis ([4]; untreated 1.2%): 3.58% | total programmed cell death ([4]; untreated cells 2.02%): 42.39% | reduction of topo II enzyme in comparison to untreated control cells [5]: 6.5 fold

IC50 [1]: 8.6 µM
SMILES: Oc1c(N=Nc2ccccc2)cc(Br)cc1C1=CNc2ccccc2N1 [compound 7, 2-(5-bromo-3-phenylazo-2-hydroxyphenyl)-1,4-dihydro quinoxaline]
